Measurements taken from publication PMC7479925 (Journal of medicinal chemistry, 2012).
Where two headings read alike, the source gives them in different places.

Legend:
Tdp1 [1] = biological target: T1, Tdp1 (Homo sapiens, UniProt Q9NUW8); assay: SPR binding to immobilized Tdp1; details: dilution series 0.39-50 μM
In short: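 Tdp1 (1 μM) was pre-bound for 20 min with 2 μM 3′-phosphate 14-mer oligo in 10 mM Na acetate pH 4.5 to shield active-site amines, then amine-coupled to a CM5 chip (~6000 RU), with a Tdp1-free reference surface. Test compound was injected at 30 μL/min, 25 °C, in 50 mM Tris/HCl pH 7.5, 80 mM KCl, 5% DMSO. Referencing used buffer cycles and a DMSO calibration; NaCl/DMSO regeneration.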

[2] = system: N14Y oligomer (biotin-[…]-Tyr); assay: SPR binding to immobilized tyrosyl-labeled oligonucleotide; details: dilution series 0.39-50 μM
Tdp1 [3] = biological target: T1, Tdp1; assay: Tdp1 gel-based assay with recombinant human Tdp1 and N14Y DNA substrate; assay type: biochemical; details: for Tdp1 inhibition (in words): highest tested concentration 333 μM

T1 sequence (Q9NUW8 whole entry): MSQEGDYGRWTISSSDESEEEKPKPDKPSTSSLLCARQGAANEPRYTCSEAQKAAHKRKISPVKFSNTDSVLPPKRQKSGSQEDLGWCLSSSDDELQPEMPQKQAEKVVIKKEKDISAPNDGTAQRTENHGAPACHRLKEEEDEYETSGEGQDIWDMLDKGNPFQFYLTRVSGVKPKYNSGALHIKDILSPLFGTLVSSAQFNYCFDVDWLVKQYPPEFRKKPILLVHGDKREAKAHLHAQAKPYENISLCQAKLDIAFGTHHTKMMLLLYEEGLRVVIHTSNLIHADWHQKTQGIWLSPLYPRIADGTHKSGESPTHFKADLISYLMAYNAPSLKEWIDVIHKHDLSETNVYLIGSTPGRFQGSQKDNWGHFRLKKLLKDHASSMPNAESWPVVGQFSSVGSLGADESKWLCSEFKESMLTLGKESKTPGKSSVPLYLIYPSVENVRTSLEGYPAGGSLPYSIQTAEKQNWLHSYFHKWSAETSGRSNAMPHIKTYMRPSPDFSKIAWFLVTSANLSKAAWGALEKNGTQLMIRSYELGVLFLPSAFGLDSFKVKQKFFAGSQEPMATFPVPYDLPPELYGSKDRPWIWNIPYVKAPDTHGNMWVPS

O=C1NC(=S)/C(=C/c2ccc(O)c(O)c2O)S1 [Compound 50, (Z)-4-Thioxo-5-(2,3,4-trihydroxybenzylidene)thiazolidin-2-one]
binding to Tdp1 (SPR) (Tdp1 [1]): concentration-dependent binding
binding to N14Y oligomer (SPR) [2]: No binding

(Z)-5-(2-Bromobenzylidene)-4-thioxothiazolidin-2-one [Compound 62]
IC50 (Tdp1 [3]; read-out: Tdp1 IC50, recombinant human Tdp1, gel-based assay): 30 ± 12 µM

N#CC(C#N)=Cc1cc(O)c(O)c(O)c1 [Compound 7]
Tdp1 inhibition (in words) (Tdp1 [3]): completely inactive

O=C1NC(=S)/C(=C/c2ccc(P(=O)(O)O)cc2)S1 [Compound 74, (Z)-(4-((2-Oxo-4-thioxothiazolidin-5-ylidene)methyl)phenyl)-phosphonic Acid]
fold improvement in potency over 44 (Tdp1 [3]; Tdp1 IC50 vs compound 44): 7.3 fold

N#C/C(=C\c1ccc(O)c(O)c1)C(=O)O [Compound 4]
Tdp1 inhibition (in words) (Tdp1 [3]): completely inactive

N#C/C(=C\c1ccc(O)c(O)c1)C(=O)NCc1ccccc1 [Compound 6]
Tdp1 inhibition (in words) (Tdp1 [3]): completely inactive

O=C1NC(=O)/C(=C/c2ccc(O)c(O)c2)S1 [Compound 39, (Z)-5-(3,4-Dihydroxybenzylidene)thiazolidine-2,4-dione]
IC50 (Tdp1 [3]): 111 to 333 µM

O=C1NC(=S)N(Cc2ccccc2)/C1=C\c1ccc(F)cc1 [Compound 37, (Z)-1-Benzyl-5-(4-fluorobenzylidene)-2-thioxoimidazolidin-4-one]
IC50 (Tdp1 [3]): 111 to 333 µM

O=C1/C(=C/c2ccc3[nH]ccc3c2)NC(=S)N1c1ccccc1 [Compound 34, (Z)-5-((1H-Indol-5-yl)methylene)-3-phenyl-2-thioxoimidazolidin-4-one]
IC50 (Tdp1 [3]): 111 to 333 µM

N#C/C(=C\c1ccc(O)c(O)c1)C(N)=O [Compound 5]
Tdp1 inhibition (in words) (Tdp1 [3]): completely inactive
